ABHD4 inh – inhibitors of mouse ABHD4; Q8VD66; purified mABHD4, FP-Rh probe fluorescence polarization; inhibition, % at 8.92 µM; actives 0.54% (n = 370,000);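 active = inhibition exceeding the mean over every tested compound plus 3 SD, cut at about 30% in these data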;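 also: 0% = plate median of compound wells and 100% = S159A mutant with DMSO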
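system = mouse ABHD4 enzyme, wild type | medium = HEPES pH 7.0, NaCl, Pluronic buffer | also added = FP-Rh probe | incubation = Enzyme–compound pre-incubation 45 min, then probe 60 min, both 25 °C | technique = fluorescence polarization, excitation 525 nm, emission 598 nm, BODIPY TMR filters | controls = S159A mutant high control, sample median low control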
PAFAH1B2 FP inh – blocks human PAF acetylhydrolase 1b catalytic subunit 2 | P68402 | AID 492953 | recombinant PAFAH1B2, FP-rhodamine activity probe, fluorescence polarization | actives 1.2% (n = 340,000) | inhibition, % at 3.39 µM;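 active = inhibition above the mean of all tested compounds plus 3 SD, cut at about 24% in these data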;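 also: 0% = enzyme with DMSO and 100% = wells lacking PAFAH1B2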
PAFAH1B3 FP inh – PAFAH1B3 (human) inhibition; AID 492972; Q15102; inhibition, % at 3.39 µM; actives 0.28% (n = 340,000); recombinant PAFAH1B3, FP-rhodamine probe, fluorescence polarization;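 active = inhibition above the screen-wide average of all tested compounds plus 3 SD, cut at about 25% in these data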;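 also: 0% = enzyme with DMSO only and 100% = wells lacking PAFAH1B3 protein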
Target sequence (Q15102 whole entry, looked up): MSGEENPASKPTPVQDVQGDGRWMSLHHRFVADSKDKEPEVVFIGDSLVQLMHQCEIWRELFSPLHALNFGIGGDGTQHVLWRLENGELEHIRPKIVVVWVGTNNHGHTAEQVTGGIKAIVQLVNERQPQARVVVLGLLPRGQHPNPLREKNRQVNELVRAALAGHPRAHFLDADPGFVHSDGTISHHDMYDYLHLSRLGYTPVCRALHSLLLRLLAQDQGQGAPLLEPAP
PAFAH2 FP inh – inhibitors of human PAFAH2. actives 0.99% (n = 340,000). Q99487. inhibition, % at 3.39 µM. recombinant PAFAH2, FP-rhodamine activity probe, fluorescence polarization;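 active = inhibition above the mean over all tested compounds plus 3 SD, cut at about 30% in these data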;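 also: inhibitors block probe labeling of enzyme so polarization drops; 0% = enzyme with DMSO and 100% = wells lacking PAFAH2 protein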
pPAFAH FP inh – pPAFAH (human) enzyme inhibition | recombinant pPAFAH, FP-rhodamine probe fluorescence polarization | inhibition, % at 3.39 µM | actives 1.5% (n = 330,000) | Q13093;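 active = inhibition above the mean inhibition across the screen plus 3 SD, cut at about 25% in these data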;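 also: inhibitors block binding of the rhodamine activity-based probe so polarization drops; 0% = enzyme with DMSO and 100% = wells lacking pPAFAH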
HTRA1 inh – HTRA1 (human) protease inhibition; recombinant HTRA1, FP-rhodamine activity-based probe, fluorescence polarization; inhibition, % at 5.96 µM; actives 0.5% (n = 340,000); in the data active = inhibition above about 36%;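 also: 0% = enzyme with DMSO and 100% = wells lacking enzyme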
Target sequence (Q92743 whole entry, looked up): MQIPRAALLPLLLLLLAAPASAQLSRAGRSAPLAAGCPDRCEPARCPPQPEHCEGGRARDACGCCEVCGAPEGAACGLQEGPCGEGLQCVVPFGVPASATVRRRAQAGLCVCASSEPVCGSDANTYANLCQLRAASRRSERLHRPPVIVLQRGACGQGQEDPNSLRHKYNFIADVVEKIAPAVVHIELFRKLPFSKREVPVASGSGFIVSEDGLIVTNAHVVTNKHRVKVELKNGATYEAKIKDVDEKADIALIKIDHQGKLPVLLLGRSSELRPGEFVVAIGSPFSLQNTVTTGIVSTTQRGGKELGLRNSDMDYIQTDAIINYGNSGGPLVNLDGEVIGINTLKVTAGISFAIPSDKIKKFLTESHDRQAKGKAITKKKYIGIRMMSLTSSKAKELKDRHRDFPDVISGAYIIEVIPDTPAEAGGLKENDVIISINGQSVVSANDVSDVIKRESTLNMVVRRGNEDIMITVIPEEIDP
Starred values were filed as active, the others as inactive; . = no result shown. Hits are enriched below; roughly 2.8% of the tested compounds scored in any of these assays.

SMILES | ABHD4 inh | PAFAH1B2 FP inh | PAFAH1B3 FP inh | PAFAH2 FP inh | pPAFAH FP inh | HTRA1 inh
CCCNC(=O)C1CCN(S(=O)(=O)c2ccc(Br)cc2)CC1 | 1 | 25* | 4 | 5 | 0 | 6
CC1=C(C(=O)OCCc2ccccc2)C(c2ccsc2)NC(=O)N1C (configuration not stated) | -5 | 68* | -7 | 2 | 28* | -1
COc1ccc(C=Nn2c(-c3ccc(F)cc3)n[nH]c2=S)c(OC)c1OC | -2 | . | . | . | . | .
CCOC(=O)[C@@]12CN(C(=O)OC(C)(C)C)CC=C1N(Cc1ccc(OC)cc1)C(=O)[C@H]2CC(=O)N1CCN(C(=O)C2CC2)CC1 | -4 | . | . | . | . | .
COc1cccc(/C=N/NC(=O)c2[nH]c(C)c(C(=O)N/N=C/c3cccc(OC)c3O)c2C)c1O | -15 | 7 | 45* | -5 | 28* | 16
COc1ccc(S(=O)(=O)NCC(=O)N2CCN(c3ccccn3)CC2)c(OC)c1 | 7 | . | . | . | . | .
CCOc1ccccc1C(=O)N[C@H](C(=O)OCc1csc(CC(=O)Nc2ccc(C)cc2)n1)C(C)C | 16 | 0 | 3 | 8 | 33* | -56
Nc1nc(SCC(=O)C23CC4CC(CC(C4)C2)C3)n[nH]1 | -3 | 27* | -2 | 0 | 3 | -8
CCCCn1c(C23CC4CC(CC(C4)C2)C3)n[nH]c1=S | -13 | 29* | -1 | 4 | 2 | -8
Cc1ccccc1NS(=O)(=O)c1ccc(C)c(C(=O)N2CCOCC2)c1 | -3 | -1 | 4 | -3 | 34* | -4
COc1ccc(Cn2ccc3ccc(-c4ccc5ccn(Cc6ccccc6F)c5c4)cc32)cc1 | 11 | . | . | . | . | .
CCn1c(SCC(=O)c2ccc(O)c(O)c2)nnc1-c1ccccc1 | 18 | 2 | 18 | 21 | 11 | 28
Cc1ccccc1NS(=O)(=O)c1ccc(NC(=O)c2nc3ncccn3n2)cc1 | 6 | -4 | 20 | 4 | 29* | -3
CCN(C(=O)CN1C(=O)NC(c2ccccc2)(c2ccc(C)c(C)c2)C1=O)C1CCCCC1 (configuration not stated) | 6 | 26* | 6 | -2 | 8 | -47
N#Cc1ccc(NCCCN2CCC(C(O)(c3ccccc3)c3ccccc3)CC2)cc1 | 3 | . | . | . | . | .
C=C(C)COc1ccc2c(C)c(CCC(=O)N3C[C@H]4C[C@@H](C3)c3cccc(=O)n3C4)c(=O)oc2c1 | -2 | 7 | 4 | -1 | 25* | 2
CC1C/C(=N/N=C2/NC(=O)CS2)CC(C)(C)C1 (configuration not stated) | 0 | 76* | -4 | -5 | 4 | 4
COC(=O)[C@]12C[C@H](CC(=O)NCc3ccccc3)C(=O)N(CCc3ccc(OC)c(OC)c3)C1=C[C@H](C(C)C)O[C@@H]2C1CC1 | -2 | . | . | . | . | .
N#Cc1cccc(NC(=O)OC2CCC23CCC(c2ccccc2)CC3)c1 (configuration not stated) | -34 | . | . | . | . | .
Nc1ccc(N2CCCCCC2)cc1 | . | . | . | . | 29* | .
Cc1ccnc(NC(=S)N2CCC(Nc3cccc(C(F)(F)F)c3)CC2)c1 | 0 | . | . | . | . | .
O=C(NCCCl)NNC(=O)c1cc2ccccc2cc1O | 0 | 2 | 10 | 4 | 3 | 10
Cc1cc(C)cc(NC(=O)OC2CC3CC2[C@H]2CCCCN2[C@H]3Cc2ccccc2)c1 (some centres not stated) | -5 | . | . | . | . | .
COc1cc(/C=N/NC(N)=O)ccc1OC(=O)c1cccs1 | -1 | 1 | 1 | 1 | 9 | 7
COc1ccc(NS(=O)(=O)c2ccc(OC)c(NC(=O)CCC3CCCCC3)c2)cc1 | -3 | 10 | 4 | -6 | 29* | -10
SMILES | ABHD4 inh | PAFAH1B2 FP inh | PAFAH1B3 FP inh | PAFAH2 FP inh | pPAFAH FP inh | HTRA1 inh
Cc1n[nH]c(C)c1S(=O)(=O)NCCc1ccccc1F | 3 | . | . | . | . | .
CC(C)c1ccc(N2C(=O)CC(Sc3nc4ccccc4o3)C2=O)cc1 (configuration not stated) | -2 | 26* | 10 | -8 | 5 | -22
CCC[C@H]1[C@@H](NC(=O)c2cccc(Cl)c2)CC[C@@]23CCCN2C(=O)CCC[C@@H]13 | -1 | . | . | . | . | .
Cc1nn(C(=O)c2ccco2)c(C)c1Sc1ccccc1 | 2 | 3 | 11 | 52* | 4 | 24
COc1ccc(NC(=O)N(C)C[C@H]2Oc3c(NC(=O)NC(C)C)cccc3C(=O)N([C@H](C)CO)C[C@@H]2C)cc1 | 4 | 2 | 2 | 12 | -7 | 3
NC1=NC(=O)/C(=C/c2cn(CCC(=O)O)nc2-c2ccc(F)cc2)S1 | -2 | 48* | 8 | 4 | 0 | -2
CN(CCc1ccccn1)C(=O)c1ccc2c(c1)ncn2C1CCCCC1 | 3 | . | . | . | . | .
CCOc1cc(NS(=O)(=O)c2ccccc2)c(OCC)cc1NC(=O)c1ccco1 | 3 | 2 | 7 | 9 | 31* | -7
COc1ccccc1Nc1nc(-c2ccc3c(c2)NC(=O)CO3)cs1 | 19 | 0 | 20 | -2 | 21 | 1
Cc1cc(C)nc(N2CCC(C(=O)N(C)CCc3ccccn3)CC2)n1 | -7 | . | . | . | . | .
Cc1cccc(C)c1OCc1cccc(C2Nc3ccccc3C(=O)N2Cc2ccco2)c1 (configuration not stated) | -22 | . | . | . | . | .
Cc1cc(=O)oc2c3c(cc(OCC(=O)NCc4ccccc4)c12)OC(C)(C)CC3 | -3 | 10 | 15 | 20 | 33* | -21
O=C(COC(=O)c1c[nH]c2ccccc12)Nc1ccc(F)cc1 | -9 | 0 | 1 | 77* | 30* | -14
CCC(C)NC(=O)c1ccc(N2CC3CC(C2)c2cccc(=O)n2C3)c(NC(=O)c2c(F)cccc2F)c1 (configuration not stated) | 4 | . | . | . | . | 1
O=[N+]([O-])c1ccc(-c2csc(N/N=C/c3cccnc3)n2)cc1 | 4 | 7 | 10 | -2 | 3 | -8
Cc1cc(/C=C2\SC(=S)NC2=O)c(C)n1-c1ccccc1 | 8 | . | . | . | 30* | .
C[C@H]1CCCN1c1cccc2c1S(=O)(=O)N1CC[C@@H](C1)O2 | 6 | . | . | . | . | .
CN(C)c1cccc(/C=C2\CC3(OC(=O)C4CCCC4)CCCN2C3)c1 (configuration not stated) | 8 | . | . | . | . | .
Cc1ccc2c(c1)C1CS(=O)(=O)N(C3CCCC3)CN1C2 (configuration not stated) | -4 | . | . | . | . | .
COC(=O)[C@]12C[C@H](CC(=O)NCc3cccc(C(F)(F)F)c3)C(=O)N(Cc3ccc(Cl)cc3Cl)C1=C[C@H](C(C)C)O[C@@H]2C1CC1 | -7 | . | . | . | . | .
Cc1ccccc1NS(=O)(=O)c1cccc(C(=O)Nc2cccc(C(=O)O)c2)c1 | -16 | 4 | 1 | 1 | 27* | 7
COCCCN1C(=O)[C@H](CC(=O)N2CCOCC2)[C@]2(C(=O)OC)CCCCC=C12 | 0 | . | . | . | . | .

Bioassay records: PubChem, The Scripps Research Institute Molecular Screening Center
